Columns and labels:
[1] = Elimination rate constant in Beagle dog at 0.5 mg/kg, iv administered as bolus dose by HPLC-based liquid scintillation counting analysis; type: ADME, organism-based, Canis lupus familiaris; set-up: dose 0.5 mg/kg, route intravenous; conditions: in vivo
Summary of the method: (§1)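 [14C]M-III in saline given as a single iv bolus at 0.5 mg/kg to male rats (tail-vein blood, 5 min–24 h) or male beagle dogs (cephalic-vein blood, 5 min–168 h). Heparinized plasma counted for radioactivity; M-III quantified by HPLC with fraction collection and liquid scintillation counting. C5 min read directly; terminal t1/2 by linear regression, kel = ln2/t1/2, Vd = dose/back-extrapolated C0, CLtot = dose/AUCinf. Mean ± S.D., n = 3.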

[2] = AUC infinity in Crj:CD(SD)IGS rat at 0.5 mg/kg, iv administered as bolus dose by HPLC-based liquid scintillation counting analysis; type: ADME, organism-based; set-up: time infinity, dose 0.5 mg/kg, route intravenous; conditions: plasma
Summary of the method: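 Male Crj:CD(SD)IGS rats (285–324 g, 8 weeks) were given [14C]M-III in saline (0.5 mg/ml) as an IV bolus of 0.5 mg–2.6 MBq/kg. Tail-vein blood was sampled from 5 min to 24 h to give heparinized plasma. After acetonitrile deproteinization, samples went through HPLC with fraction collection and scintillation counting. AUCinf = AUClast + Clast/kel, with terminal kel from linear regression; n = 3.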

[3] = Drug excretion in Crj:CD(SD)IGS rat urine assessed as excretion ratio of [14C] at 0.5 mg/kg, iv administered as bolus dose measured from 0 to 24 hrs by HPLC-based liquid scintillation counting analysis; type: ADME, organism-based; set-up: dose 0.5 mg/kg, route intravenous; conditions: in vivo
Summary of the method: (§2)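 Male rats in metabolic cages with urine/feces separator, or beagle dogs, after a 0.5 mg/kg iv bolus of [14C]M-III in saline. Radioactivity in urine and feces collected 0–24 h (rats) or 0–168 h (dogs) was counted and expressed as percent of dose. Mean ± S.D., n = 3.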

[4] = In vitro plasma protein binding in dog at 5 ug/ml by ultrafiltration method; type: ADME, cell-free, Canis lupus familiaris; conditions: read-out: PPB (converted)
Summary of the method: (§3)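 [14C]M-III in saline was added to rat or dog plasma at final 0.5, 5 and 50 µg/ml. Plasma was ultrafiltered by centrifugation at 1500g and 37°C for 10 min, and 14C was measured in plasma and filtrate. Mean ± S.D., n = 3.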

[5] = Drug excretion in Beagle dog feces assessed as excretion ratio of [14C] at 0.5 mg/kg, iv administered as bolus dose measured from 0 to 168 hrs by HPLC-based liquid scintillation counting analysis; type: ADME, organism-based, Canis lupus familiaris; set-up: dose 0.5 mg/kg, route intravenous; conditions: in vivo; summary of the method: as §2
[6] = In vivo plasma protein binding in Crj:CD(SD)IGS rat at 0.125 mg/hr, iv administered as continuous infusion by ultrafiltration method; type: ADME, organism-based; conditions: read-out: PPB (converted)
Summary of the method: (§4)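 Rats received a continuous iv infusion of [14C]M-III at 0.125 mg/rat/h, with probenecid co-infused at 16, 31 or 62 mg/h/kg or vehicle alone, for 5 h. Arterial plasma was sampled during infusion. CLtot = infusion rate / steady-state plasma M-III (120–180 min). Unbound fraction was measured by ultrafiltration of 5-h plasma (10,000 MWCO, 1500g, 37°C, 10 min). CLint = CLtot / unbound ratio.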

[7] = In vivo plasma protein binding in Crj:CD(SD)IGS rat at 0.125 mg/hr, iv administered as continuous infusion by ultrafiltration method in presence of 62 mg/hr/kg probenecid; type: ADME, organism-based; conditions: with probenecid 62 mg/hr/kg, read-out: PPB (converted); summary of the method: as §4
[8] = In vitro plasma protein binding in rat at 50 ug/ml by ultrafiltration method; type: ADME, cell-free; conditions: read-out: PPB (converted); summary of the method: as §3
[9] = Ratio of drug level in kidney medulla to plasma in Beagle dog at 0.5 mg/kg, iv administered as bolus dose by HPLC-based liquid scintillation counting analysis; type: ADME, organism-based, Canis lupus familiaris; set-up: dose 0.5 mg/kg, route intravenous
Summary of the method: (§5)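 Rats received [14C]M-III in saline by continuous jugular-vein infusion for 4 h (0.5 mg/rat/h per methods; 0.25 mg/h in legend), then aortic blood and kidneys were collected. Dogs received a 0.5 mg/kg iv bolus, with blood and kidneys (cortex and medulla separated) collected at 24 h. 14C was measured in tissue homogenates and plasma as a tissue/plasma ratio. Rat n = 3, dog n = 2.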

[10] = Total body clearance in Crj:CD(SD)IGS rat at 0.125 mg/hr, iv administered as continuous infusion by HPLC based liquid scintillation counting analysis in presence of 16 mg/hr/kg probenecid; type: ADME, organism-based; conditions: in vivo, with probenecid 16 mg/hr/kg; summary of the method: as §4
[11] = Total body clearance in Crj:CD(SD)IGS rat at 0.125 mg/hr, iv administered as continuous infusion by HPLC based liquid scintillation counting analysis in presence of 62 mg/hr/kg probenecid; type: ADME, organism-based; conditions: in vivo, with probenecid 62 mg/hr/kg; summary of the method: as §4
[12] = Ratio of drug level in kidney cortex to plasma in Beagle dog at 0.5 mg/kg, iv administered as bolus dose by HPLC-based liquid scintillation counting analysis; type: ADME, organism-based, Canis lupus familiaris; set-up: dose 0.5 mg/kg, route intravenous; summary of the method: as §5
[13] = Drug uptake in Beagle dog plasma at 0.5 mg/kg, iv administered as bolus dose after 5 mins by HPLC-based liquid scintillation counting analysis; type: ADME, organism-based, Canis lupus familiaris; set-up: dose 0.5 mg/kg, route intravenous; summary of the method: as §1
[14] = Ratio of drug level in kidney to plasma in Crj:CD(SD)IGS rat at 0.25 mg/hr, iv administered as continuous infusion by HPLC-based liquid scintillation counting analysis; type: ADME, organism-based; summary of the method: as §5
[15] = Drug excretion in Crj:CD(SD)IGS rat feces assessed as excretion ratio of [14C] at 0.5 mg/kg, iv administered as bolus dose measured from 0 to 24 hrs by HPLC-based liquid scintillation counting analysis; type: ADME, organism-based; set-up: dose 0.5 mg/kg, route intravenous; conditions: in vivo; summary of the method: as §2
[16] = In vitro plasma protein binding in dog at 0.5 ug/ml by ultrafiltration method; type: ADME, cell-free, Canis lupus familiaris; conditions: read-out: PPB (converted); summary of the method: as §3
[17] = In vivo plasma protein binding in Crj:CD(SD)IGS rat at 0.125 mg/hr, iv administered as continuous infusion by ultrafiltration method in presence of 31 mg/hr/kg probenecid; type: ADME, organism-based; conditions: with probenecid 31 mg/hr/kg, read-out: PPB (converted); summary of the method: as §4
[18] = Unbound fraction in Crj:CD(SD)IGS rat plasma at 0.125 mg/hr, iv administered as continuous infusion by ultrafiltration method in presence of 31 mg/hr/kg probenecid; type: ADME, organism-based; conditions: with probenecid 31 mg/hr/kg; summary of the method: as §4
[19] = Total body clearance in Crj:CD(SD)IGS rat at 0.5 mg/kg, iv administered as bolus dose by HPLC-based liquid scintillation counting analysis; type: ADME, organism-based; set-up: dose 0.5 mg/kg, route intravenous; conditions: in vivo; summary of the method: as §1
[20] = Apparent volume of distribution in Beagle dog at 0.5 mg/kg, iv administered as bolus dose by HPLC-based liquid scintillation counting analysis; type: ADME, organism-based, Canis lupus familiaris; set-up: dose 0.5 mg/kg, route intravenous; conditions: in vivo, read-out: Vd(app); summary of the method: as §1
[21] = Unbound fraction in Crj:CD(SD)IGS rat plasma at 0.125 mg/hr, iv administered as continuous infusion by ultrafiltration method; type: ADME, organism-based; summary of the method: as §4
[22] = In vivo plasma protein binding in Crj:CD(SD)IGS rat at 0.125 mg/hr, iv administered as continuous infusion by ultrafiltration method in presence of 16 mg/hr/kg probenecid; type: ADME, organism-based; conditions: with probenecid 16 mg/hr/kg, read-out: PPB (converted); summary of the method: as §4
[23] = Total body clearance in Crj:CD(SD)IGS rat at 0.125 mg/hr, iv administered as continuous infusion by HPLC based liquid scintillation counting analysis; type: ADME, organism-based; conditions: in vivo; summary of the method: as §4
[24] = Total body clearance in Beagle dog at 0.5 mg/kg, iv administered as bolus dose by HPLC-based liquid scintillation counting analysis; type: ADME, organism-based, Canis lupus familiaris; set-up: dose 0.5 mg/kg, route intravenous; conditions: in vivo; summary of the method: as §1

## N[14c]1[14cH][14cH][14c](OS(=O)(=O)O)[14cH][14c]1Cl
[1]
  k el: 1.68e-06 s⁻¹
[2]
  AUC(0-inf): 802 ng·h/mL
[3]
  Drug excretion: 84.7%
[4]
  fraction unbound at 5 ug/ml: 0.087
[5]
  Drug excretion: 7.7%
[6]
  fraction unbound: 0.088
[7]
  fraction unbound: 0.184
[8]
  fraction unbound at 50 ug/ml: 0.102
[9]
  Kp: 0.2
[10]
  clearance: 4.45 mL/min/kg
[11]
  clearance: 1.83 mL/min/kg
[12]
  Kp: 0.1
[13]
  concentration at 5 min: 4690 ng/mL
[14]
  Kp: 3.5
[15]
  Drug excretion: 10.3%
[16]
  fraction unbound at 0.5 ug/ml: 0.098
[17]
  fraction unbound: 0.197
[18]
  fraction unbound: 0.197
[19]
  clearance: 10.5 mL/min/kg
[20]
  Vd: 0.0989 L/kg
[21]
  fraction unbound: 0.088
[22]
  fraction unbound: 0.078
[23]
  clearance: 11.4 mL/min/kg
[24]
  clearance: 21.2 mL/day/kg
